Experiment [1] addresses T1, Tyrosine-protein phosphatase non-receptor type 1 (Homo sapiens, UniProt P18031).
T1 sequence (P18031 whole entry): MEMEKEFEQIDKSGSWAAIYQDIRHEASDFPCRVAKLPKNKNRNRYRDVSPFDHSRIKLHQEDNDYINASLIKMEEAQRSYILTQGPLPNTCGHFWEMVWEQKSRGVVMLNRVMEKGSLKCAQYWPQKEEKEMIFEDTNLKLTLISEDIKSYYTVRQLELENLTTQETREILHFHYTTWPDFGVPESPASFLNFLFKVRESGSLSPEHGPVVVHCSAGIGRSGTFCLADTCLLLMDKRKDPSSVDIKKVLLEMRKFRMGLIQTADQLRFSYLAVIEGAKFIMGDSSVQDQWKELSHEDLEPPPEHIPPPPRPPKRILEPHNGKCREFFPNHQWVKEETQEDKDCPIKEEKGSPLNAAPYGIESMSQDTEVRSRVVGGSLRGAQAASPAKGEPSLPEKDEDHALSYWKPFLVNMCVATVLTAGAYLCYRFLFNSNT
As to the kind of experiment: Inhibitory activity against recombinant human PTP1B. An outline of the steps: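 Recombinant human PTP-1B (0.1 μg) incubated with 20 μM fluorescein diphosphate and compound in 30 mM Tris, 75 mM NaCl, 0.67 mM EDTA, 1 mM DTT, pH 8.0, for 1 h at room temperature. Product fluorescein monophosphate read by fluorescence (ex 485 nm, em 538 nm). IC50 reported.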

Experiment [2] addresses T2, Tyrosine-protein phosphatase non-receptor type 1 (Homo sapiens) (UniProt P18031).
T2 sequence (whole entry): T1 sequence (P18031 whole entry)
As to the kind of experiment: Inhibitory activity against recombinant human PTP1B at 10 uM.

The target of experiment [3] is Dual specificity protein phosphatase 3 (Homo sapiens, UniProt P51452). As to the kind of experiment: Inhibitory activity against VH1-related phosphatase VHR at 10 uM. An outline of the steps: (§1)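 Phosphatase selectivity panel using fluorescein diphosphate substrate at 20 μM, the same level as in the PTP-1B assay. Compound tested at a single concentration of 10 μM; percent inhibition of enzyme activity reported.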

The target in experiment [4] is T3, M-phase inducer phosphatase 2 (Homo sapiens) (UniProt P30305).
T3 sequence (whole entry): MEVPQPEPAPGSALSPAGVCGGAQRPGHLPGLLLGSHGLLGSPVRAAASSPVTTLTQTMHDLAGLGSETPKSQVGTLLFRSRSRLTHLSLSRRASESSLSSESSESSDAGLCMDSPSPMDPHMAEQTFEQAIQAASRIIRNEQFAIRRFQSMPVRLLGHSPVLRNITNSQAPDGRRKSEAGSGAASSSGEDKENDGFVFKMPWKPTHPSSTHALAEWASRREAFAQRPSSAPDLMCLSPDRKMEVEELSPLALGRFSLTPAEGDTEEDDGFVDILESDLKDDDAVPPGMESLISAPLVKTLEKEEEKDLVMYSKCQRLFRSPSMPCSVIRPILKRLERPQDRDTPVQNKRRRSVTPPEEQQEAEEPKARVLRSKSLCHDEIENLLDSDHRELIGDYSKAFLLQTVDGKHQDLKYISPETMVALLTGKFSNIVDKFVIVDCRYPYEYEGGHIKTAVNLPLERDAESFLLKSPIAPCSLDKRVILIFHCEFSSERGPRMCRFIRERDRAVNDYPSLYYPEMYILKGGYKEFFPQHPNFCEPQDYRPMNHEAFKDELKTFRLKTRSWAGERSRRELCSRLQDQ
As to the kind of experiment: Inhibitory activity against cdc25B phosphatase at 10 uM. In outline: as §1

The target in experiment [5] is Serine/threonine-protein phosphatase PP1-gamma catalytic subunit (Homo sapiens, UniProt P36873). As to the kind of experiment: Inhibitory activity against Protein phosphatase 1 at 10 uM. In outline: as §1
For experiment [6], the target named is T4, Receptor-type tyrosine-protein phosphatase C (Homo sapiens) (UniProt P08575).
T4 sequence (whole entry): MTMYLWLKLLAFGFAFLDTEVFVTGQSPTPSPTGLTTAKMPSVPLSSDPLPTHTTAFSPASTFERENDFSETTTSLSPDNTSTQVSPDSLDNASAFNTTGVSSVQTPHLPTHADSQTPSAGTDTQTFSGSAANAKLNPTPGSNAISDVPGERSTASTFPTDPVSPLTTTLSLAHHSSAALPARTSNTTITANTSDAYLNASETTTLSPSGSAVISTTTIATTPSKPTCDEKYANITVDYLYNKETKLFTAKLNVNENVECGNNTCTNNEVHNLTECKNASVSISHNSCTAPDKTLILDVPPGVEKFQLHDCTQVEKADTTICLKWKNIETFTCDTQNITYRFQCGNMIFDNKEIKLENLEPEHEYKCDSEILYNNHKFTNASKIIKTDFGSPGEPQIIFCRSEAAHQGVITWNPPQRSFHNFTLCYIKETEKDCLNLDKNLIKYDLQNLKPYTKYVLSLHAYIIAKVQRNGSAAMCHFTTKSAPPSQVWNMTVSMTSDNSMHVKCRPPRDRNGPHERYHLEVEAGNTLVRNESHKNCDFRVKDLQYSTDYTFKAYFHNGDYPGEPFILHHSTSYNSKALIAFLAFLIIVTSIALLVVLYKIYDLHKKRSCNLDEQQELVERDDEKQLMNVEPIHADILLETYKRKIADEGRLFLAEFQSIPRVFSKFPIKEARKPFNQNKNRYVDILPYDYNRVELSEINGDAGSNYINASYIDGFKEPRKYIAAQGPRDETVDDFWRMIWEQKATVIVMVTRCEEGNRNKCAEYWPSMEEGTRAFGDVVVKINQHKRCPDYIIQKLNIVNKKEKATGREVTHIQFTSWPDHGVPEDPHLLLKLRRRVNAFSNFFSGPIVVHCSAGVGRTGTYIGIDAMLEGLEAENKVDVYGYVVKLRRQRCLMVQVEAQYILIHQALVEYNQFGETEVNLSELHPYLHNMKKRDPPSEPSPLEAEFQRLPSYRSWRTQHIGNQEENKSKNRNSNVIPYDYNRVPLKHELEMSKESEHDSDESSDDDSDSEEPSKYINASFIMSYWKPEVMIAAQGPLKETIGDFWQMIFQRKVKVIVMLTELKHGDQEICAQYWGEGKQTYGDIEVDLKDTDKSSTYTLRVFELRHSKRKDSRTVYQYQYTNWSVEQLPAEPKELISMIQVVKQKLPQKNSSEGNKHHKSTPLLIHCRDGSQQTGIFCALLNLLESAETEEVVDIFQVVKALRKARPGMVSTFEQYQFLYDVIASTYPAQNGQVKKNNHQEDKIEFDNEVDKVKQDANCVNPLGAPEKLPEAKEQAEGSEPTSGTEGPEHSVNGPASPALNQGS
As to the kind of experiment: Inhibitory activity against CD45 phosphatase at 10 uM. An outline of the steps: as §1

The target of experiment [7] is Tyrosine-protein phosphatase YopH (Yersinia enterocolitica) (UniProt P15273). As to the kind of experiment: Inhibitory activity against YOP protein tyrosine phosphatase at 10 uM. An outline of the steps: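 Yop phosphatase tested in the nine-phosphatase selectivity panel with 20 μM fluorescein diphosphate as substrate. Inhibitor tested at a single concentration of 10 μM; the value is % inhibition.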

Experiment [8] concerns the target T5, M-phase inducer phosphatase 1 (Homo sapiens) (UniProt P30304).
T5 sequence (whole entry): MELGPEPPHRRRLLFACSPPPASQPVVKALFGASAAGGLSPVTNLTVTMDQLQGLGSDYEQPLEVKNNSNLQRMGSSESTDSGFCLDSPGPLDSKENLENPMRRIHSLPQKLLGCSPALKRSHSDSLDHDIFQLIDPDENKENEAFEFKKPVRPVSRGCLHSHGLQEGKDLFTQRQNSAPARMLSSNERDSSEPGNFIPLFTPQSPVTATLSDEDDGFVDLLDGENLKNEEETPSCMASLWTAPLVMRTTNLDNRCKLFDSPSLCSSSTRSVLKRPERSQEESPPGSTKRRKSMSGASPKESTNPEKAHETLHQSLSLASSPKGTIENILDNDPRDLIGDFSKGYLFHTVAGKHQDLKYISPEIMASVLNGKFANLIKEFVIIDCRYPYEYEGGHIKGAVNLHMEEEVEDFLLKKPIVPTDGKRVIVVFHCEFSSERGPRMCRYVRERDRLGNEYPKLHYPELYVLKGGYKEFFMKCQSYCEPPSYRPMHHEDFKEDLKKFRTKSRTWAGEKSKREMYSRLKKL
As to the kind of experiment: Inhibitory activity against cdc25A phosphatase at 10 uM. In outline: as §1

Experiment [9] addresses Receptor-type tyrosine-protein phosphatase F (Homo sapiens, UniProt P10586). As to the kind of experiment: Inhibitory activity against LAR protein tyrosine phosphatase at 10 uM. In outline: as §1
The nature of experiment [10]: Inhibitory activity against protein phosphatase type 2A at 10 uM. In outline:
as §1

For 33 compounds, IC50 and inhibition results are on record in ChEMBL document CHEMBL1149392, “PTP-1B inhibitors: cyclopenta[d][1,2]-oxazine derivatives” (Bioorg Med Chem Lett, 2006).

As a reminder, the IC50 is the concentration needed to halve the response being measured. Broadly, the inhibition is the change of the read-out against control, counted positive when it falls.

Molecules are shown by their SMILES. Active and inactive are the calls of the source. The calls are words filed in the database; no cut-off is given here.

Sequence of Dual specificity protein phosphatase 3 (P51452 whole entry, looked up): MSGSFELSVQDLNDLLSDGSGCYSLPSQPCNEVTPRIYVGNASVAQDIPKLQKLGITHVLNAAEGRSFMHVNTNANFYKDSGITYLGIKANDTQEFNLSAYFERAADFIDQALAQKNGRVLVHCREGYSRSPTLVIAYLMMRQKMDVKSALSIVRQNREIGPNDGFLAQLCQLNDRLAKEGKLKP
Sequence of Serine/threonine-protein phosphatase PP1-gamma catalytic subunit (P36873 2-323 limits assumed): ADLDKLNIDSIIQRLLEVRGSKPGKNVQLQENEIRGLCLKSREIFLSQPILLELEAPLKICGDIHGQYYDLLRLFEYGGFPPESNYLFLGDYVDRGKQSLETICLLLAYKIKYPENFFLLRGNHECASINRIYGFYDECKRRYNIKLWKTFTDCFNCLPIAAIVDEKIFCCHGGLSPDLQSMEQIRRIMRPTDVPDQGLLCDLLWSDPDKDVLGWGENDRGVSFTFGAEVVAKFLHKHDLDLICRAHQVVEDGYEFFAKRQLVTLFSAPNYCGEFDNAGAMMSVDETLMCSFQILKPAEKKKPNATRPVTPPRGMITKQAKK
Sequence of Receptor-type tyrosine-protein phosphatase F (P10586 whole entry): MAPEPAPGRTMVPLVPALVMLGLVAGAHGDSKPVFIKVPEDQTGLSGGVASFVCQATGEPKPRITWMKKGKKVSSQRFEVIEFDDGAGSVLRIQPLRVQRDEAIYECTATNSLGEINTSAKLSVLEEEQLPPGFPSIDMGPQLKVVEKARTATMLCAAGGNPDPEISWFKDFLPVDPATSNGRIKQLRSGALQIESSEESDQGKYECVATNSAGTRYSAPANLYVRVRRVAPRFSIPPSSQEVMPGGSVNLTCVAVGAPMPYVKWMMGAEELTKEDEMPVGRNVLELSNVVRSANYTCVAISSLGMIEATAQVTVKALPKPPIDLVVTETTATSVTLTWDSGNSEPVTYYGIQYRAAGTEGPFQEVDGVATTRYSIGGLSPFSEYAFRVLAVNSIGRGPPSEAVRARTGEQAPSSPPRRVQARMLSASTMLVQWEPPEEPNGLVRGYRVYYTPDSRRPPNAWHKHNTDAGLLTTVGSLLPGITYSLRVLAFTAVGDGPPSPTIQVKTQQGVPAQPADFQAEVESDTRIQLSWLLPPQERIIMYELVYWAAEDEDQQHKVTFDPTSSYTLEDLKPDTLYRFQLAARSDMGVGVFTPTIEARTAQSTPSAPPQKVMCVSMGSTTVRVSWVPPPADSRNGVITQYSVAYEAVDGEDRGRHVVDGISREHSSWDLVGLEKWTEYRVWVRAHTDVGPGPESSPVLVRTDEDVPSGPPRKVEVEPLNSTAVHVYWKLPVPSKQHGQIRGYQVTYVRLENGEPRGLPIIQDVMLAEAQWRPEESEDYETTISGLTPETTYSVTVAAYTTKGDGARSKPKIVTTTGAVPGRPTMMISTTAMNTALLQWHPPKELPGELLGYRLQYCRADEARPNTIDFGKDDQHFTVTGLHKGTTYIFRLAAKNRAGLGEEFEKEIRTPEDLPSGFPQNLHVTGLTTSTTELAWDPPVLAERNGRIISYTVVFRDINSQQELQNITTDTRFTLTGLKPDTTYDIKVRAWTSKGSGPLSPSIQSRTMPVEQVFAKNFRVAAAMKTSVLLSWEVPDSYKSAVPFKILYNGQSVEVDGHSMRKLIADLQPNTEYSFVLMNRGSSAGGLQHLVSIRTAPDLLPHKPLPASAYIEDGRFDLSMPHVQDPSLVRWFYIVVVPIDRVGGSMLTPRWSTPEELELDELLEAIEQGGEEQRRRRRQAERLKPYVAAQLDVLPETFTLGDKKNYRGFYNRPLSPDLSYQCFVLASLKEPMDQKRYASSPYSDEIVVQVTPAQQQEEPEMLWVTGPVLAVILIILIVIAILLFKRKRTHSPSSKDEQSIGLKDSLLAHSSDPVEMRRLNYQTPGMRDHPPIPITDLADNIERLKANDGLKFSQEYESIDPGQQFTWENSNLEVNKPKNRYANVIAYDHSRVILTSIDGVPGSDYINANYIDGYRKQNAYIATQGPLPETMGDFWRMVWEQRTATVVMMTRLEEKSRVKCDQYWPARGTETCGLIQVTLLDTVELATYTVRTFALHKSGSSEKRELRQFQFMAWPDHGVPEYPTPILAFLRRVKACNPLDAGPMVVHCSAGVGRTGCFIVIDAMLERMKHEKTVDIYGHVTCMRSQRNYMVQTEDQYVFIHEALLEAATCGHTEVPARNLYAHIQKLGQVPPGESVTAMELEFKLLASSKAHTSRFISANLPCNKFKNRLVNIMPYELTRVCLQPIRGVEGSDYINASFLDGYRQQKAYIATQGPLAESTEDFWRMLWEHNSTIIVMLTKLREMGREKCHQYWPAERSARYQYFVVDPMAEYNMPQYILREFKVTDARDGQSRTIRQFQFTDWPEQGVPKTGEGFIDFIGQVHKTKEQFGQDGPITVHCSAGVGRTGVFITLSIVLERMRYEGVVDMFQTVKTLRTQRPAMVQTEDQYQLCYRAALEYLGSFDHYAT
Sequence of Tyrosine-protein phosphatase YopH (Yersinia enterocolitica) (P15273 whole entry): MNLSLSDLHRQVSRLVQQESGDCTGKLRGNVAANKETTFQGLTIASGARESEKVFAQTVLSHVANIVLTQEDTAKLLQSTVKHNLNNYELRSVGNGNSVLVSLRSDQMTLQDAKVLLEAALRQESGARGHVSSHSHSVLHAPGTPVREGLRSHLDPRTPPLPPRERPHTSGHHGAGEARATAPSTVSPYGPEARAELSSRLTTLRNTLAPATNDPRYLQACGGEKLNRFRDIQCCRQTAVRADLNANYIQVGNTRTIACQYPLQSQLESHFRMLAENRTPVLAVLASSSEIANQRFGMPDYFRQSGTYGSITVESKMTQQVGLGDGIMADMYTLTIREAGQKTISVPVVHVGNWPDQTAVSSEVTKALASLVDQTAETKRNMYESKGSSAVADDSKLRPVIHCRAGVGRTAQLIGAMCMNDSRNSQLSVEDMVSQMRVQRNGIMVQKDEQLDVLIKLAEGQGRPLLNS

In the case of `O=C(O)COc1ccc(-c2nocc3c(C(=O)c4cccc(C(F)(F)F)c4)ccc2-3)cc1`, in experiment [1], the IC50 was 7.55 µM. The inhibition in [2] is 68.9%. Regarding `COc1ccc(-c2nocc3c(C(=O)c4ccc(Cl)cc4Cl)ccc2-3)cc1`, in experiment [1], the half-maximal inhibitory concentration (IC50) was determined as 3.4 µM. The inhibition in experiment [2] worked out at 101%. `COc1ccc(C(=O)c2ccc3c(-c4ccc(OC(C(=O)O)C(=O)O)cc4)nocc2-3)cc1`: the inhibition in experiment [2] worked out at 3.3%. Same read-out and setting: the figure for `O=C(O)COc1ccc(-c2noc(-c3ccccc3)c3cccc2-3)cc1` is 1.1%. With `CCCCCCCCCCCCCCC(=O)c1ccc2c(-c3ccc(OCC(=O)O)cc3)nocc1-2`, in [1], the concentration for half-maximal inhibition (IC50) was found to be 0.27 µM. Besides, in experiment [2], the inhibition turned out to be 101%. On to `COCCNCc1ccc(C(=O)c2ccc3c(-c4ccc(OCC(=O)O)cc4)nocc2-3)cc1`, for which the inhibition in experiment [2] was found to be 10.2%. On to `O=C(O)COc1ccc(-c2nocc3c(C(=O)c4ccco4)ccc2-3)cc1`, for which the inhibition result in [2] was “inactive”. As to `COc1ccc(C(=O)c2ccc3c(-c4ccc(O[C@@H](Cc5ccccc5)C(=O)O)cc4)nocc2-3)cc1`, the inhibition in [3] was -6.83%; in experiment [4], 89.7%; in experiment [5], 63.5%; in experiment [6] it was 95.7%; in [7], 96.8%; in [8], 10.3%. Moreover, the inhibition in experiment [9] amounted to 17.3%; in [2], 80.1%. Further, the 50% inhibitory concentration (IC50) in experiment [1] is 7.82 µM.

`Cc1onc(-c2ccc(OCC(=O)O)cc2)c2cccc1-2`: the inhibition result in experiment [2] is “inactive”. Still for that read-out and setting: the value for `CC(=O)c1ccc2c(-c3ccc(OCC(=O)O)cc3)nocc1-2` was “inactive”. With `O=C(c1ccc2c(-c3ccc(OC(C(=O)O)C(=O)O)cc3)nocc1-2)C1CCCC1`, in experiment [1], the IC50 turned out to be 8.19 µM. Further, the inhibition in [2] amounted to 76.7%. Consider `CCOC(=O)COc1ccc(-c2nocc3cccc2-3)cc1`, for which the inhibition in experiment [2] was found to be 2.1%. The same measure, in the same setting: the value for `COc1ccccc1C(=O)c1ccc2c(-c3ccc(OCC(=O)O)cc3)nocc1-2` was 3.8%; that for `N#Cc1cccc(C(=O)c2ccc3c(-c4ccc(OCC(=O)O)cc4)nocc2-3)c1` was “inactive”.

For the compound `COc1ccc(C(=O)c2ccc3c(-c4ccc(OCC(=O)N5CCN(Cc6ccccc6)CC5)cc4)nocc2-3)cc1`, in experiment [1], the IC50 amounted to 5.48 µM. The inhibition in [2] came out at 68.8%. Turning to `COc1ccc(O)c(CC(=O)c2ccc3c(-c4ccc(OCC(=O)O)cc4)nocc2-3)c1`, the inhibition in experiment [2] came to 48.7%.

Turning to `Oc1ccc(-c2nocc3cccc2-3)cc1`, the inhibition in experiment [2] is 18.5%. Turning to `O=C(O)COc1ccc(-c2nocc3cccc2-3)cc1`, in experiment [2], the inhibition amounted to 27.4%. As to `COc1cccc(C(=O)c2ccc3c(-c4ccc(OCC(=O)O)cc4)nocc2-3)c1`, in experiment [1], the IC50 turned out to be 1.96 µM. Also, the inhibition in experiment [2] was 87.4%. Regarding `O=C(O)COc1ccc(-c2nocc3c(C(=O)c4ccc(Cl)cc4)ccc2-3)cc1`, the inhibition in [2] is 14.3%. Take `COc1ccc(C(=O)c2ccc3c(-c4cc(Br)c(OCC(=O)O)c(Br)c4)nocc2-3)cc1`: the inhibition in experiment [3] turned out to be 53.4%; in experiment [4], 100%; in experiment [5], 106%; in [6] it was 100%; in [7], 101%; in [10], 41.8%. Further, the inhibition came to 40.5% in experiment [8], 57.7% in [9] and 101% in [2]. The half-maximal inhibitory concentration (IC50) in [1] came out at 1.64 µM. For the compound `O=C(O)COc1ccc(-c2nocc3c(C(=O)C4CCCC4)ccc2-3)cc1`, the inhibition in experiment [2] came to 15.7%. Turning to `COc1ccc(CC(=O)c2ccc3c(-c4ccc(OCC(=O)O)cc4)nocc2-3)cc1`, in experiment [1], the IC50 amounted to 5.63 µM. Moreover, the inhibition in experiment [2] is 85.5%. As to `O=C(O)COc1ccc(-c2nocc3c(C(=O)c4ccc(Cl)cc4Cl)ccc2-3)cc1`, the inhibition in experiment [2] is 38%.

As to `O=C(c1ccc2c(-c3ccc(OC(CCO)C(=O)O)cc3)nocc1-2)C1CCCC1` (configuration not stated), the inhibition result in experiment [2] is “inactive”.

On to `O=C(O)COc1ccc(-c2nocc3c(C(=O)CCC4CCCC4)ccc2-3)cc1`, for which the inhibition in [2] came out at 42.4%. On the same count and under the same terms, the figure for `COc1ccc(C(=O)c2ccc3c(-c4ccc(OC)cc4)nocc2-3)cc1` is 32%; for `O=C(O)COc1ccc(-c2nocc3c(C(=O)c4ccccc4F)ccc2-3)cc1` it is 11.9%. The same measure, in the same setting: the entry for `COc1ccc(C(=O)c2ccc3c(-c4ccc(OCC(=O)O)cc4)noc(C)c2-3)cc1` is “inactive”; for `COc1ccc(-c2nocc3cccc2-3)cc1` it is 3%; for `CCOC(=O)/C=C/c1ccc2c(-c3ccc(OCC(=O)O)cc3)nocc1-2` it is “inactive”.

Take `COc1ccc(C(=O)c2ccc3c(-c4ccc(OCC(=O)NCCO)cc4)nocc2-3)cc1`: in [2], the inhibition result is “inactive”.

For the compound `COc1ccc(C(=O)c2ccc3c(-c4ccc(OCC(=O)NCN5CCOCC5)cc4)nocc2-3)cc1`, in [2], the inhibition entry was “inactive”.
